ABCB6 inh 2: inhibitors of human ABC transporter ABCB6 | K562-ABCB6 porphyrin accumulation, flow cytometry, 1 h; stronger effect = lower value | fluorescence ratio to DMSO, % at 10 µM | hit rate 0.19% among 360,000;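 active means fluorescence ratio to DMSO below 75%, the collection mean minus 3 SD; inconclusive means too few cells collected in the well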;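 further: signal is porphyrin accumulated inside mitochondria; lower ratio means ABCB6 inhibition with less porphyrin fluorescence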
Target sequence (Q9NP58 whole entry, looked up): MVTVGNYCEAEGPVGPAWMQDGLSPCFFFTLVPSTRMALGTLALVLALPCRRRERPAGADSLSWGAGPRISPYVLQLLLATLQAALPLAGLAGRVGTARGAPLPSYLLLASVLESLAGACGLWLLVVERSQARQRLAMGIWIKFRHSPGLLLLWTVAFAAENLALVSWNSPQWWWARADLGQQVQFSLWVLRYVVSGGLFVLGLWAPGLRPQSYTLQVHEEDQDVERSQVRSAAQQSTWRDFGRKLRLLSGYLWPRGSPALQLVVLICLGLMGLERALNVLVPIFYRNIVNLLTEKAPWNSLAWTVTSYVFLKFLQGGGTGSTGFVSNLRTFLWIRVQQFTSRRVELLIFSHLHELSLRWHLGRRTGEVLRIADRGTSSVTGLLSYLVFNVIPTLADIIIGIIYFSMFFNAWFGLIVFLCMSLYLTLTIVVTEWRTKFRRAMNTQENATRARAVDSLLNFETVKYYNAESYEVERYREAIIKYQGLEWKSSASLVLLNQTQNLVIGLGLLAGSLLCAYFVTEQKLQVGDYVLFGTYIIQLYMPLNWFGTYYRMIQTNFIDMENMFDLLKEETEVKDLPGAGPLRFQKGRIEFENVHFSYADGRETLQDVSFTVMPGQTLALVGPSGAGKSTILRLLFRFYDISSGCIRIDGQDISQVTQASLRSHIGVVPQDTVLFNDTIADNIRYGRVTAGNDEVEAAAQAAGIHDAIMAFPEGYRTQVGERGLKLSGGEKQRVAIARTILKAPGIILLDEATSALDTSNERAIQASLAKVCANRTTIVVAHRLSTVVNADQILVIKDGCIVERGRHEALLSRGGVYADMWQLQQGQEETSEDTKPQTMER
NRP1-CendR mod: alters CendR peptide binding to human NRP-1 | FAM-RPARPAR peptide binding to NRP-1, fluorescence polarization | inhibition, % at 25 µM | hit rate 0.85% among 360,000;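 active means inhibition or corrected inhibition above about 18%, plus a signal ratio from 0.5 to 1.5, limit read from the data, passing the limit was not always enough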
Exocytosis inh: blocks lytic granule exocytosis. TALL-104 LAMP-1 surface exposure, flow cytometry; cells stimulated with thapsigargin and PMA. inhibition, % at 10 µM. hit rate 0.66% among 360,000. AID 651702;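 active means inhibition above about 55%, limit read from the data; inconclusive means no clear call, values can overlap the other calls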
ATG4B inhibitor: blocks human ATG4B protease cleavage of LC3 substrate | inhibition, % at 8.33 µM | ATG4B cleavage of LC3-PLA2, NBD-HPC fluorescence, 1 h | AID 504462 | Q9Y4P1 | hit rate 0.51% among 340,000; in the data active means inhibition above about 40%
Arrestin-AP2 inh: blocks beta-arrestin peptide binding to AP2 adaptin. FITC-arrestin peptide / GST-AP2 beads, flow cytometry; AP2 beta2 appendage carries R879A mutation. inhibition, % at 10 µM. hit rate 0.31% among 340,000. AID 504490;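 active means inhibition above a set limit, near 3 SD of compounds lacking own fluorescence, cut at about 54% in these data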
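test system = AP2 appendage R879A on GSH beads | buffer or medium = PBS plus Tween 20 (0.05%) and BSA (0.1%) | incubation = 12 min plus 1 h, RT | detection = bead flow cytometry, FITC channel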
Myeloid diff MLP: compounds promoting myeloid differentiation. ER-HoxA9 myeloid progenitors, lysozyme-GFP differentiation, flow cytometry. calls only at 10 µM. hit rate 1% among 360,000. AID 624256;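 active means normalized GFP-positive differentiation at or above the plate's own cutoff, the solvent-only control mean plus 3 SD; inconclusive means no clear call, values can overlap the other calls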;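 further: cells exposed to compound for four days before flow analysis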
Myeloid diff: myeloid differentiation induction; shares compounds with Myeloid diff MLP; ER-HoxA9 myeloid progenitors, GFP/Mac1 double-positive flow; calls only; hit rate 2% among 2,300; AID 651706;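 active means share of green or green-and-red cells above 9 and 9% in run 1 or 4 and 3% in run 2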
GFP autofluor: counter-screen for myeloid differentiation promoters: compound fluorescence; shares compounds with Myeloid diff MLP; ER-HoxA9 myeloid progenitors, no estrogen, GFP autofluorescence flow cytometry; vehicle wells 0%, positive control 100%; fluorescence response, % (concentration not given with the values); hit rate 7.4% among 2,300; AID 651707;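 active means over 5% cells positive for green fluorescent reporter, or over 2% positive for both it and APC stain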
Hits are given with their value; n = inactive; u = inconclusive; x = not tested or not shown; + = active, no number. Shown are actives, neighbours in structure and some others; about 3.3% of the full set was active somewhere.

SMILES	ABCB6 inh 2	NRP1-CendR mod	Exocytosis inh	ATG4B inhibitor	Arrestin-AP2 inh	Myeloid diff MLP	Myeloid diff	GFP autofluor
COc1ccc(-n2c(=O)c3ccccc3n(Cc3cccc(C)c3)c2=O)cc1OC	n	n	n	n	n	n	x	x
CC(C)S(=O)(=O)NC(=O)C1(C)CCN1C(=O)Cc1ccccc1 (centres undefined)	n	n	n	x	x	n	x	x
O=C(CCc1nc2ccccc2c(=O)[nH]1)OCC(=O)N1CCc2ccccc21	n	n	n	n	n	n	x	x
CC1CC(C)CN(c2ncc3c(n2)CC(c2ccc(Cl)cc2)CC3=O)C1 (centres undefined)	n	n	n	n	n	n	n	n
Nc1ncnc(Oc2cccc3cccnc23)c1[N+](=O)[O-]	n	n	n	n	n	n	x	x
Cc1ccc(/C=[N+](/C)[O-])cc1	n	n	n	n	n	n	n	n
O=c1c(=NNc2ccccc2Cl)c(=O)c2ccccc12	n	n	n	n	n	n	x	x
COc1cc2[nH]c(=O)n(CCCC(=O)N3CC=C(c4ccccc4)CC3)c(=O)c2cc1OC	n	n	n	n	n	+	n	n
O=C(COc1cccc(Cl)c1Cl)NC1CC1	n	n	n	n	n	n	x	x
Cc1ccc(C(=O)NCCCN2CCOCC2)o1	n	n	n	n	n	n	x	x
Cc1noc(C)c1S(=O)(=O)Nc1ccc2c(c1)C(=O)N([C@H](C)CO)C[C@H](C)[C@@H](CN(C)C(=O)CCCN(C)C)OCCCC[C@@H](C)O2	n	n	n	x	x	n	n	n
C[C@@H]1CCCCO[C@H](CN(C)C(=O)C2CCCCC2)[C@@H](C)CN([C@H](C)CO)C(=O)c2cc(N(C)C)ccc2O1	n	n	n	x	x	n	n	n
O=C(/C=C\c1ccc2c(c1)OCO2)Nc1c2c(nn1-c1ccc(Cl)cc1)CSC2	n	n	n	n	n	n	n	n
C=C(c1cn(C(C)=O)c2ccccc12)c1cn(C(C)=O)c2ccccc12	n	n	n	n	n	n	n	n
COC(=O)CSc1nnc(CNc2ccc(OC)cc2)n1C	n	n	n	n	n	+	n	n
Cc1ncn(C23CC4CC(CC(C4)C2)C3)n1	n	n	n	n	n	n	x	x
COC(=O)c1cc(-c2c(-c3cc(OC)c(OC)c(OC)c3)noc2C)cc([N+](=O)[O-])c1	n	n	n	n	n	n	n	n
c1ccc(Cn2c(CSc3nnnn3-c3ccccc3)nc3ccccc32)cc1	n	n	n	n	n	n	n	n
COC(=O)c1cncc(C)c1	n	n	n	n	n	n	x	x
CCOP(=O)(OCC)C(NC(=O)Nc1ccc(Cl)c(Cl)c1)C(N)=O (centres undefined)	n	n	n	n	n	n	n	n
COc1ccc(Br)c(-c2nc(CS(=O)(=O)c3ccc(F)cc3)no2)c1	n	n	n	n	n	n	n	n
N#Cc1ccc(OCC(=O)NCC(c2cccs2)N2CCOCC2)cc1 (centres undefined)	n	n	n	n	n	n	x	x
COc1cc(C(=O)OC(C)C(=O)N2CCCC2)cc2c1OCCO2 (centres undefined)	n	n	n	n	n	n	n	n
Cc1ccc2nc(N(CCCN(C)C)C(=O)c3ccc(S(=O)(=O)N4CCc5ccccc5C4)cc3)sc2c1	n	n	n	n	n	n	x	x
COc1ccc(S(=O)(=O)N2CCC[C@H]2C(=O)N2CCC[C@H]2C(=O)NCc2ccncc2)cc1C	n	n	n	x	x	n	x	x
SMILES	ABCB6 inh 2	NRP1-CendR mod	Exocytosis inh	ATG4B inhibitor	Arrestin-AP2 inh	Myeloid diff MLP	Myeloid diff	GFP autofluor
CC(=O)/C(N=Nc1ccc(C(=O)O)cc1[N+](=O)[O-])=C(\C)O	n	n	n	n	n	n	x	x
CC(=O)Nc1cc(-c2cccc(C(=O)NCCN(C)C)c2)cn2c(-c3ccc(S(C)(=O)=O)cc3)cnc12	n	n	n	x	x	+	n	5.3
CCOC(=O)C1(C)CCN1C(=O)c1ccccc1OC (centres undefined)	n	n	n	x	x	n	x	x
COc1ccc(C2=NN(Cc3c(F)cccc3Cl)C(=O)CC2)cc1	n	n	n	n	n	n	x	x
O=[N+]([O-])c1ccc2[nH]c(O)c(N=Nc3ccc(F)cc3)c2c1	n	n	n	n	n	+	n	9.8
C=CCc1c(C)nc(-c2ccccc2)nc1Nc1ccccc1O	n	n	n	n	n	+	n	63

Source: PubChem (several laboratories)
